# In the library only some 1.4% were active in any assay of this set; here they are far more common.
# Thrombin inh = inhibitors of human thrombin. alpha-thrombin, Boc-VPR-AMC fluorogenic substrate cleavage. inhibition, % at 5 µM. actives 0.26% (n = 220,000). AID 1046;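 active = inhibition at or above 40%; inactive = inhibition below 40%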;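 also: 0% = enzyme with no compound and 100% = wells without enzyme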
#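 Material: human alpha-thrombin enzyme / Medium: pH 7.5 Tris (50 mM) with NaCl 150 mM, Tween 20 0.05% / Compound: single-point dosing at 5 µM, 0.2% DMSO / Incubation: enzyme reaction carried out at room temperature / Detection: AMC fluorescence, 355/460 nm / Read-out basis: percent inhibition scaled between no-compound controls and no-enzyme blanks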
# FXIIa inh = blocks human coagulation factor XIIa protease activity; P00748; purified FXIIa, Boc-QGR-AMC fluorogenic substrate, 2 h; inhibition, % at 5 µM; actives 0.3% (n = 220,000); AID 800; in the data active = inhibition above about 40%;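 also: 0% = enzyme with no compound and 100% = blank without enzyme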
# KLK5 inh = inhibitors of human kallikrein 5; Q9Y337; recombinant hK5, fluorogenic AMC substrate cleavage; inhibition, % at 5 µM; actives 0.59% (n = 210,000); AID 873;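 active = inhibition of 40% or more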;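 also: 0% = enzyme controls without compound and 100% = no-enzyme blanks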
# Calpain2 inh = blocks pig calpain II enzyme activity | purified calpain II, fluorogenic peptide substrate, 30 min | inhibition, % at 16 µM | actives 0.37% (n = 220,000);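 active = inhibition above about 50%, limit read from the data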
# FXIa inh 1536 = blocks human coagulation factor XIa protease activity | inhibition, % at 5 µM | purified FXIa, Boc-Glu-Ala-Arg-AMC fluorogenic substrate | AID 798 | actives 0.14% (n = 220,000) | P03951;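 active = inhibition of at least 40%; inactive = inhibition below 40%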;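 also: fluorescence of freed AMC excited at 355 nm; 0% = enzyme without compound and 100% = no enzyme blank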
# Target sequence (P03951 19-387 limits assumed): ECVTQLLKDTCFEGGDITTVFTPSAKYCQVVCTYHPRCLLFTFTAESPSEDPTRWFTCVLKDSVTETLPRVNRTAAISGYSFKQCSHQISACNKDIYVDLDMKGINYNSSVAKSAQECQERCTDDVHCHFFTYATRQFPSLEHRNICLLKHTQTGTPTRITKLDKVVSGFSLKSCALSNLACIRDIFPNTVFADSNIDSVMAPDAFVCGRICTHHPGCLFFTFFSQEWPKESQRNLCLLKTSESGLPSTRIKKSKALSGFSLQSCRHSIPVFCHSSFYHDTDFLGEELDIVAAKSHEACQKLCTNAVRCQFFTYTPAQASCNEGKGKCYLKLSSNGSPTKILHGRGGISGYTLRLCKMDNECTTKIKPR
# Target sequence (P03951 388-625 limits assumed): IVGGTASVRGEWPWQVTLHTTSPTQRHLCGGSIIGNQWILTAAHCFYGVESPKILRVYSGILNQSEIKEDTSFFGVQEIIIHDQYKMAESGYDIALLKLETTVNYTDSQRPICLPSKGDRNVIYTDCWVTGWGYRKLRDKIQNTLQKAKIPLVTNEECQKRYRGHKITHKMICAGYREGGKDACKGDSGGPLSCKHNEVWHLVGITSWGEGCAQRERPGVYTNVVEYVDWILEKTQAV
# Starred values were filed as active, the others as inactive; i = inactive; / = no result shown.
SMILES,Thrombin inh,FXIIa inh,KLK5 inh,Calpain2 inh,FXIa inh 1536
CS(=O)(=O)N1CCN(Cc2ccc(C(F)(F)F)cc2)CC1,0,12,-10,-32,-11
O=C(CSc1nc2ccccc2c(=O)n1-c1ccccc1)N1CCc2ccccc21,-6,15,-6,68*,10
CCOC(=O)c1ccc(NC(=S)NCCCN2CCCCC2)cc1,0,19,4,-7,-9
COc1ccc(F)cc1C(=O)C1CCCN(C(=O)C2=C(C)OCCO2)C1 (configuration not stated),-4,6,/,-28,-1
c1ccc(-c2nc(NCc3cccnc3)c3ccccc3n2)cc1,-3,16,10,20,1
O=C(Nc1cccc([N+](=O)[O-])c1)c1ccncc1,-7,-1,-7,4,-1
CC(C)NC(=S)N/N=C/C1=CCC2CC1C2(C)C (configuration not stated),1,16,14,51*,7
C=CCn1cc(C(=O)NCc2ccc3c(c2)OCO3)c(=O)c2cc(S(=O)(=O)N(CC)CC)ccc21,42*,13,-5,-6,6
Cc1ccc(C2=C/C(=C/c3cccnc3)C(=O)O2)c(C)c1,-6,3,-12,-27,2
c1csc(-c2nc3ccccc3[nH]2)c1,13,43*,4,-66,7
Cc1cc(C)nc(SCCS(=O)(=O)Cc2ccccc2)n1,21,20,115*,-11,8
CC(C)Cn1c(N)c(C(=O)COC(=O)CC23CC4CC(CC(C4)C2)C3)c(=O)n(C)c1=O,-2,1,7,71*,-16
CC1CCOC2(O1)C(=O)Nc1ccccc12 (configuration not stated),22,67*,41*,12,31
CCN(CC)c1ccc(/C=N/OCC(=O)N2CCCc3ccccc32)cc1,27,-3,3,36,-12
CCCn1c(SCc2nc3ccccc3s2)n[nH]c1=O,15,6,1,50*,-3
Cc1ccc(C(=O)NCC(=O)OC(C)C(=O)Nc2ccc(N3CCOCC3)cc2)s1 (configuration not stated),5,82*,77*,10,44*
S=c1[nH]nc(-c2ccncc2)n1/N=C/C=C/c1ccco1,37,74*,30,19,28
COc1ccc(-n2c(CNc3ccc(C)cc3)nnc2SCC(=O)Nc2nc(-c3ccccc3)cs2)cc1,0,14,-1,68*,5
Cc1cccc(NC(=O)CSc2nnc(-c3ccncc3)n2C)c1,2,30,-9,-10,21
CC(=O)c1ccc(NC(=S)Nc2cccc3cnccc23)cc1,19,11,13,11,65*
COc1ccc(C2C=C(c3ccc(Br)cc3)Nc3nc(N4C(=O)CCC4=O)nn32)cc1 (configuration not stated),53*,13,-85,-401,-3
Cn1c(N)c(C(=O)COC(=O)C2(c3ccc(F)cc3)CCCC2)c(=O)n(C)c1=O,-7,9,-13,76*,8
O=C(COC(=O)c1c2ccccc2cc2ccccc12)Nc1ncc(C(F)(F)F)cc1Cl,8,0,59*,-52,15
CCOc1ccc(CSCCNC(=S)Nc2ccccc2)cc1,20,-6,51*,43,1
O=C1CC(c2ccccc2)Cc2nc(N3CCc4ccccc4C3)ncc21 (configuration not stated),0,12,-13,54*,0
SMILES,Thrombin inh,FXIIa inh,KLK5 inh,Calpain2 inh,FXIa inh 1536
CC(C)CN=c1cc(-c2ccccc2)oc2ccc(Cl)cc12,16,20,-1,-4,2
S=C(NCCc1ccccc1)N1CCc2ccccc2C1,-7,0,-8,32,-6
Cc1ccc(NC(=O)[C@@H](NC(=O)c2cccc(S(=O)(=O)N3CCOCC3)c2)C(C)C)cc1C,-7,2,-19,29,-5
Cn1c(N)c(C(=O)COC(=O)c2cncc(Br)c2)c(=O)n(C)c1=O,-22,-1,-8,16,-6
CCN(CC)c1ccc(C(=O)NC(=S)Nc2cc(S(=O)(=O)N3CCOCC3)ccc2-n2cncn2)cc1,-6,3,-13,58*,4
CCn1c(SCC(=O)N2c3ccccc3CCc3ccccc32)nnc1-c1ccc(OC)cc1,-1,1,-5,38,1
CC1(C)CC(=O)C(N=Nc2ccc(C(F)(F)F)cc2[N+](=O)[O-])=C(O)C1,-1,3,-10,21,-4
O=C(NCC(c1cccnc1)N1CCN(c2ccccc2F)CC1)c1cccc(Cl)c1 (configuration not stated),-10,-1,-30,41,-9
CC(/C=N/NC(=O)c1cc(C(C)C)[nH]n1)=C\c1ccccc1,46*,-5,29,27,4
O=C(N/N=C1/CCCc2ccccc21)c1cc([N+](=O)[O-])cc([N+](=O)[O-])c1,/,12,2,74*,3
COc1cc(NC(=O)CN2CCN(S(=O)(=O)c3ccc(C(C)C)cc3)CC2)cc(OC)c1,10,26,40*,35,15
Oc1ccc(/C=N/N2CCN(C3c4ccccc4-c4ccccc43)CC2)c(O)c1,22,26,-2,24,48*
O=C(NCc1ccco1)c1c[nH]c2ccc(S(=O)(=O)N3CCOCC3)cc2c1=O,74*,12,-27,-90,-10
C=CCNC(=S)NNC(=O)COc1cccc(Cl)c1,4,15,-33,-3,7
N/C(=N\OC(=O)Cc1ccccc1[N+](=O)[O-])c1cccnc1,1,9,-5,-15,-5
N#Cc1c(-c2cccs2)nc(SCC(=O)c2cccs2)[nH]c1=O,26,30,71*,-3,19
Cc1cc(NC(=O)CSc2nnc(-c3ccncc3)n2N)ccc1Br,2,11,-5,137*,-1
Cc1ccc(C)n1-c1cccc(C(=O)O)c1,-6,1,2,-35,-27
COc1cc(=O)n2c(n1)SCCC2,2,16,-22,-2,2
O=C(COC(=O)c1ccccc1C(=O)c1ccc(Cl)cc1)NC(c1ccccc1)c1ccccc1,-9,10,-2,23,4
CC1CN(c2nnnn2-c2ccccc2)CC(C)O1 (configuration not stated),24,17,67*,12,-3
O=C(C1CCCC1)N(c1ccccc1)C1C=CS(=O)(=O)C1 (configuration not stated),-2,13,-5,-1,1
c1coc(-c2nc(-c3ccco3)c(-c3ccco3)nc2-c2ccco2)c1,32,-8,71*,22,25
COCCn1c(N)c(S(=O)(=O)c2cccs2)c2nc3ccccc3nc21,-9,32,-42,i,-12
Cc1cccc(NC(=O)CC2C(=O)NC3CCCCC3N2C(=O)c2ccccc2Cl)c1 (configuration not stated),-14,-4,-3,-3,-5

# Screening data as filed in PubChem BioAssay.
